Holding throughout (assay type): functional
One assay concerns MCF7. Briefly: Growth inhibition of human MCF7 cells after 48 hrs by sulforhodamine B assay. As to conditions: MCF7, 48 h. The method, boiled down:
(§1)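 Adherent cells in RPMI-1640 with 5% heat-inactivated FBS, 2 mM glutamine and penicillin/streptomycin at 37 °C and 5% CO₂. Plated at 1.5 × 10⁵ cells/mL (MCF-7) or 0.75 × 10⁵ cells/mL (A375-C5, NCI-H460), then incubated 24 h. Exposed 48 h to five serial dilutions from DMSO stocks (≤0.25% DMSO). SRB staining, absorbance at 492 nm. GI50 is the mean ± SEM of three independent duplicate experiments.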

Assay [1] in a line: Growth inhibition of human A375-C5 cells after 48 hrs by sulforhodamine B assay. As to conditions: A375-C5, 48 h. In a few lines:
as §1
(In general: Sulforhodamine B stains cellular protein and so reports cell mass.)

The subject of the next assay is NCI-H460. Nature of the assay: Growth inhibition of human NCI-H460 cells after 48 hrs by sulforhodamine B assay. The following applies: NCI-H460, 48 h. In a few lines:
as §1

Regarding `COC(=O)c1sc2cc(Nc3ccc(OC)c(OC)c3)cnc2c1N`, the figures for the GI50 (with MCF7; in assay [1]; in the assay on NCI-H460) were 30 µM, 26.3 µM and 26.2 µM, respectively.
For `COC(=O)c1sc2cc(Nc3ccc(OC)cc3)cnc2c1N`, the values for the GI50 (in the assay on MCF7; in assay [1]; with NCI-H460) were 124 µM, more than 150 µM and 95 µM, respectively.
For `COC(=O)c1sc2cc(Nc3ccc(OC)cc3OC)cnc2c1N`, in that order: 26.3 µM, 27.3 µM and 26.3 µM.
`COC(=O)c1sc2cc(Nc3cc(OC)cc(OC)c3)cnc2c1N`: the GI50 (with MCF7; in assay [1]; with NCI-H460) was more than 150 µM throughout.
Take `COC(=O)c1sc2cc(Nc3cc(OC)ccc3Cl)cnc2c1N`: the values for the 50% growth inhibitory concentration (GI50) (in the assay with MCF7; in assay [1]; in the assay on NCI-H460) were 22.1 µM, 25.8 µM and 21.7 µM, respectively.
For `COC(=O)c1sc2cc(Nc3ccccc3Br)cnc2c1N`, in that order: 28.9 µM, 34.1 µM and 30.9 µM.
On the same counts, the results for `COC(=O)c1sc2cc(Nc3ccc(F)cc3Br)cnc2c1N` are 28.9 µM, 34 µM and 31.3 µM.
In the case of `COC(=O)c1sc2cc(Nc3nc4ccccc4s3)cnc2c1N`, the GI50 in the assay with MCF7 amounted to 6 µM; in assay [1] it was 3.5 µM; in the assay on NCI-H460, 6.4 µM.
Take `COC(=O)c1sc2cc(Nc3ccc4[nH]ccc4c3)cnc2c1N`: the results for the concentration for 50% growth inhibition (GI50) (with MCF7; in assay [1]; in the assay with NCI-H460) were 18.1 µM, 17.3 µM and 15.8 µM, respectively.
For `COC(=O)c1sc2cc(Nc3nccc4ccccc34)cnc2c1N`, in that order: more than 150 µM, more than 150 µM and more than 150 µM.
`COC(=O)c1sc2cc(Nc3ccccn3)cnc2c1N`: the GI50 (in the assay with MCF7; in assay [1]; in the assay on NCI-H460) was more than 150 µM in each case.
For the compound `COC(=O)c1sc2cc(Nc3cccnc3)cnc2c1N`, the concentration for 50% growth inhibition (GI50) with MCF7 is 82.4 µM; in assay [1], more than 150 µM; with NCI-H460 it was 49.4 µM.
On the same counts, the results for `COC(=O)c1sc2cc(Nc3ncccn3)cnc2c1N` are more than 150 µM, more than 150 µM and more than 150 µM.
For `COc1cccc2c1C(=O)c1c(O)c3c(c(O)c1C2=O)C[C@@](O)(C(=O)CO)C[C@@H]3O[C@H]1C[C@H](N)[C@H](O)[C@H](C)O1` [DOXORUBICIN], in that order: 0.0433 µM, 0.13 µM and 0.0356 µM.

As a reminder, the GI50 is the concentration giving 50% growth inhibition.

The values are drawn from ChEMBL document CHEMBL1629489, “Novel 6-[(hetero)arylamino]thieno[3,2-b]pyridines: synthesis and antitumoral activities” (2010).
